{"source": "paper PMC5433042", "about": "(Chemical Science, 2014)", "key": {"[1]": {"system": "B. subtilis 1981 GFP-MinD", "test": "GFP-MinD delocalization assay", "assay_type": "cell-based, Bacillus subtilis", "conditions": "8 μg mL^–1 (2× MIC), nisin 0.75 μg mL^–1; 15 minutes"}, "B. subtilis 168 [2]": {"system": "B. subtilis 168", "test": "BacLight membrane disruption assay", "assay_type": "cell-based, Bacillus subtilis", "conditions": "8 μg mL^–1 (2× MIC), nisin 0.75 μg mL^–1; 15 minutes", "procedure,_shortened": "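B. subtilis 168 is grown in Belitzky minimal medium to early log phase and exposed for 15 min; untreated aliquot serves as control. Cells are stained 15 min with a 1:1 SYTO 9/propidium iodide mix (1 μL per mL cells), washed twice in 100 mM Tris/1 mM EDTA pH 7.5, then examined by fluorescence microscopy. Red or orange cells in the overlay indicate permeabilized membranes.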"}, "B. subtilis 168 [3]": {"system": "B. subtilis 168", "test": "Cell wall integrity assay", "assay_type": "cell-based, Bacillus subtilis", "conditions": "8 μg mL^–1 (2× MIC), nisin 0.75 μg mL^–1; 15 minutes"}, "HeLa cells": {"system": "HeLa cells", "test": "Resazurin cell viability assay, HeLa", "assay_type": "cell-based, human", "procedure,_shortened": "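HeLa cells are kept in DMEM with 5% FCS, penicillin/streptomycin, at 37 °C and 5% CO2. Cells are seeded in triplicate at 4 × 10^3 per well one day ahead, then exposed 48 h to increasing concentrations diluted in medium from 10 mg mL−1 DMSO stocks. Medium is then replaced with resazurin (0.2 mg mL−1 final) for 4 h at 37 °C, and resorufin fluorescence is read at ex 540/em 590 nm.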"}}, "data": [{"molecule": "nisin (ITSISLCTPGCKTGALMGCNMKTATCHCSIHVSK; not fully specified; Lantibiotic nisin-A; UniProt P13068 24-57, looked up)", "values": [{"measurement": "GFP-MinD localization (membrane depolarization)", "setting": "[1]", "value": "MinD delocalization"}, {"measurement": "membrane permeabilization, BacLight staining", "setting": "B. subtilis 168 [2]", "value": "red fluorescencing cells"}, {"measurement": "cell wall integrity after acetic acid/methanol fixation", "setting": "B. subtilis 168 [3]", "value": "membrane extrusions"}]}, {"molecule": "N.N.[Cl][Pt][Cl]", "note": "[Cisplatin]", "values": [{"measurement": "IC50 HeLa", "setting": "HeLa cells; 48 h", "value": "3.5 ± 0.9", "unit": "μg mL^–1"}, {"measurement": "IC50", "setting": "HeLa cells; read-out: IC50 HeLa, 48 h", "value": "11.5 ± 2.9", "unit": "µM"}]}]}
